The text below walks through data of ChEMBL document CHEMBL1287642, “Synthesis, antiviral activity and cytotoxicity evaluation of Schiff bases of some 2-phenyl quinazoline-4(3)H-ones” (Eur J Med Chem, 2010).

Data set [1] is described as follows: Cytotoxicity against african green monkey Vero cells assessed as minimum concentration required to cause microscopically detectable alteration after 2 days. The format is cell-based. As to conditions: chlorocebus sabaeus, read-out: Activity.
The nature of data set [2]: Cytotoxicity against MDCK cells assessed as minimum concentration required to cause microscopically detectable alteration after 2 days. The settings on record: dog, read-out: Activity. It counts as cell-based, Canis lupus familiaris.
Data set [3] concerns Coxsackievirus B4. Briefly: Antiviral activity against Coxsackie virus B4 infected in african green monkey Vero cells assessed as inhibition of viral replication. It counts as functional, organism-based.
A short description of data set [4]: Cytotoxicity against cat CRFK cells by MTS assay. It counts as cell-based, Felis catus. As to conditions: crfk. Summed up: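 In uninfected CRFK cells, the 50% cytotoxic concentration was derived from cell viability measured by the colorimetric formazan-based MTS assay.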
Background: Formazan colour is commonly taken as a measure of viable cells.

Data set [5] in a line: Selectivity index, ratio of minimum concentration required to cause microscopically detectable alteration in green monkey Vero cells to EC50 for Punta Toro virus. As to conditions: read-out: Selectivity Index. The format is toxicity, cell-based. Summed up:
(§1)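 Cytotoxicity was taken as the concentration causing a microscopically detectable change in normal cell morphology (Vero or HEL). […] The selectivity index is the first divided by the second.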

Data set [6] has as its system Human alphaherpesvirus 1. Briefly: Antiviral activity against Herpes simplex virus-1 KOS infected in human HEL cells assessed as protection against virus-induced cytopathogenicity after 2 days. The format is functional, organism-based. The settings on record: Human alphaherpesvirus 1, KOS, 48 h. In general terms: Protection from cytopathic effect is a common read-out in antiviral testing.

Data set [7] has as its system Human respirovirus 3. Put plainly: Antiviral activity against Para influenza-3 virus infected in african green monkey Vero cells assessed as protection against virus-induced cytopathogenicity after 2 days. The format is functional, organism-based. The settings on record: Human respirovirus 3, Vero, 48 h.
The nature of data set [8]: Cytotoxicity against human HeLa cells assessed as minimum concentration required to cause microscopically detectable alteration after 2 days. The format is cell-based. As to conditions: read-out: Activity.
Data set [9] deals with Influenza A virus. Briefly: Antiviral activity against Influenza A virus H3N2 infected in MDCK cells assessed as cell viability at 100 ug/ml after 2 days by MTS assay. It counts as functional, organism-based.
The subject of data set [10] is Mammalian orthoreovirus 1. Put plainly: Antiviral activity against Reovirus-1 infected in african green monkey Vero cells assessed as protection against virus-induced cytopathogenicity after 2 days. As to conditions: Mammalian orthoreovirus 1, Vero, 48 h. The format is functional, organism-based.
Data set [11] has as its system Vesicular stomatitis virus. Put plainly: Antiviral activity against Vesicular stomatitis virus infected in human HEL cells assessed as protection against virus-induced cytopathogenicity after 2 days. The format is functional, organism-based. As to conditions: 48 h.
Data set [12] in a line: Selectivity index, ratio of minimum concentration required to cause microscopically detectable alteration in human HEL cells to EC50 for acyclovir-resistant TK deficient Vaccina virus. The settings on record: read-out: Selectivity Index. The format is toxicity, cell-based. The method in brief: as §1
For data set [13], the system named is Coxsackievirus B4. Put plainly: Antiviral activity against Coxsackie virus B4 infected in african green monkey Vero cells assessed as protection against virus-induced cytopathogenicity after 2 days. The format is functional, organism-based. The settings on record: Enterovirus B, 48 h.
The subject of data set [14] is Sindbis virus. Put plainly: Antiviral activity against Sindbis virus infected in african green monkey Vero cells assessed as inhibition of viral replication. The format is functional, organism-based.
In data set [15] the test system is Human alphaherpesvirus 1. Put plainly: Antiviral activity against acyclovir-resistant TK deficient Herpes simplex virus-1 KOS infected in human HEL cells assessed as protection against virus-induced cytopathogenicity after 2 days. The format is functional, organism-based. The settings on record: Human alphaherpesvirus 1, KOS, 48 h.
Data set [16] concerns Influenza B virus. Briefly: Antiviral activity against influenza B virus infected in MDCK cells assessed as cell viability at 100 ug/ml after 2 days by MTS assay. The format is functional, organism-based.
Data set [17] deals with Influenza A virus. Briefly: Antiviral activity against influenza A virus H1N1 infected in MDCK cells assessed as protection against virus-induced cytopathogenicity at 100 ug/ml after 2 days. The format is functional, organism-based. The method in brief:
(§2)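 Infected MDCK cells were treated. […] N.A. means not active at the highest concentration tested or at a subtoxic concentration.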

Data set [18] can be described thus: Selectivity index, ratio of minimum concentration required to cause microscopically detectable alteration in green monkey Vero cells to EC50 for sCoxsackie virus B4. The format is toxicity, cell-based. The settings on record: read-out: Selectivity Index. The method in brief:
as §1

The nature of data set [19]: Selectivity index, ratio of minimum concentration required to cause microscopically detectable alteration in green monkey Vero cells to EC50 for Sindbis virus. As to conditions: read-out: Selectivity Index. It counts as toxicity, cell-based. The method in brief: as §1
Data set [20] deals with Punta Toro virus. Briefly: Antiviral activity against Punta Toro virus infected in african green monkey Vero cells assessed as inhibition of viral replication. It counts as functional, organism-based.
In data set [21] the test system is Sindbis virus. Put plainly: Antiviral activity against Sindbis virus infected in african green monkey Vero cells assessed as protection against virus-induced cytopathogenicity after 2 days. The format is functional, organism-based. The settings on record: 48 h.
In data set [22] the test system is Human alphaherpesvirus 2. Put plainly: Antiviral activity against Herpes simplex virus-2 G infected in human HEL cells assessed as protection against virus-induced cytopathogenicity after 2 days. The format is functional, organism-based. As to conditions: Human alphaherpesvirus 2, strain G, 48 h.
The nature of data set [23]: Selectivity index, ratio of minimum concentration required to cause microscopically detectable alteration in human HEL cells to EC50 for Herpes simplex virus-2 G. The settings on record: read-out: Selectivity Index. The format is toxicity, cell-based. The method in brief:
as §1

In data set [24] the test system is Influenza B virus. Put plainly: Antiviral activity against influenza B virus infected in MDCK cells assessed as protection against virus-induced cytopathogenicity at 100 ug/ml after 2 days. The format is functional, organism-based. Summed up:
as §2

The nature of data set [25]: Cytotoxicity against human HEL cells assessed as minimum concentration required to cause microscopically detectable alteration after 2 days. It counts as cell-based. The settings on record: read-out: Activity.
A short description of data set [26]: Selectivity index, ratio of minimum concentration required to cause microscopically detectable alteration in green monkey Vero cells to EC50 for Reovirus-1. It counts as toxicity, cell-based. As to conditions: read-out: Selectivity Index. The method in brief: as §1
The subject of data set [27] is Respiratory syncytial virus. Briefly: Antiviral activity against Respiratory syncytial virus infected in human HeLa cells assessed as protection against virus-induced cytopathogenicity after 2 days. The format is functional, organism-based. The settings on record: 48 h.
Data set [28] deals with Influenza A virus. Put plainly: Antiviral activity against Influenza A virus H3N2 infected in MDCK cells assessed as protection against virus-induced cytopathogenicity at 100 ug/ml after 2 days. The format is functional, organism-based. The method in brief:
as §2

In data set [29] the test system is Coxsackievirus B4. Put plainly: Antiviral activity against Coxsackie virus B4 infected in human HeLa cells assessed as protection against virus-induced cytopathogenicity after 2 days. It counts as functional, organism-based. As to conditions: Enterovirus B, 48 h.
In data set [30] the test system is Vesicular stomatitis virus. Briefly: Antiviral activity against Vesicular stomatitis virus infected in human HeLa cells assessed as protection against virus-induced cytopathogenicity after 2 days. The format is functional, organism-based. The settings on record: 48 h.
The test system of data set [31] is Punta Toro virus. Briefly: Antiviral activity against Punta Toro virus infected in african green monkey Vero cells assessed as protection against virus-induced cytopathogenicity after 2 days. It counts as functional, organism-based. The settings on record: 48 h.
Data set [32] in a line: Selectivity index, ratio of minimum concentration required to cause microscopically detectable alteration in human HEL cells to EC50 for acyclovir-resistant TK deficient Herpes simplex virus-1 KOS. It counts as toxicity, cell-based. The settings on record: read-out: Selectivity Index. Summed up: as §1
In data set [33] the test system is Influenza A virus. Put plainly: Antiviral activity against influenza A virus H1N1 infected in MDCK cells assessed as cell viability at 100 ug/ml after 2 days by MTS assay. It counts as functional, organism-based.
A short description of data set [34]: Selectivity index, ratio of minimum concentration required to cause microscopically detectable alteration in human HEL cells to EC50 for Herpes simplex virus-1 KOS. It counts as toxicity, cell-based. The settings on record: read-out: Selectivity Index. Summed up:
as §1

For data set [35], the system named is Felid alphaherpesvirus 1. Briefly: Antiviral activity against Feline herpes virus infected in cat CRFK cells assessed as protection against virus-induced cytopathogenicity after 2 days by MTS assay. The format is functional, organism-based. The settings on record: Felid alphaherpesvirus 1, CRFK, 48 h.
The subject of data set [36] is Feline infectious peritonitis virus. Briefly: Antiviral activity against Feline coronavirus FIPV infected in cat CRFK cells assessed as protection against virus-induced cytopathogenicity after 2 days by MTS assay. The format is functional, cell-based. As to conditions: Alphacoronavirus 1, CRFK, 48 h.
Data set [37] relates to Mammalian orthoreovirus 1. Briefly: Antiviral activity against Reovirus-1 infected in african green monkey Vero cells assessed as inhibition of viral replication. It counts as functional, organism-based.
Data set [38] deals with MDCK. Briefly: (§3) Cytotoxicity against MDCK cells by MTS assay. The format is cell-based, Canis lupus familiaris. The settings on record: dog, mdck. Summed up:
(§4)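 In Madin Darby canine kidney cells, the 50% cytotoxic concentration was derived from cell viability measured by the colorimetric formazan-based MTS assay.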

The subject of data set [39] is Influenza B virus. Put plainly: Antiviral activity against influenza B virus infected in MDCK cells assessed as protection against virus-induced cytopathogenicity after 2 days. It counts as functional, organism-based. The method in brief:
as §2

Data set [40] concerns Influenza B virus. Put plainly: Antiviral activity against influenza B virus infected in MDCK cells assessed as cell viability after 2 days by MTS assay. The format is functional, organism-based.
The nature of data set [41]: as §3. It counts as cell-based, Canis lupus familiaris. The settings on record: dog, MDCK cells. The method in brief: as §4

SMILES strings stand for the structures. Converted amounts (≈) assume the structure as drawn. The source made the active and inactive calls. The calls are words filed in the database; no cut-off is given here.

As usually defined, the CC50 is the concentration that lowers cell viability or growth by half. Broadly, the EC50 is the concentration at which the effect is half-maximal. As for `O=c1c2ccccc2nc(-c2ccccc2)n1/N=C/c1ccccc1O`, the MCC at 48 h in data set [1] was 100 µg/mL; in data set [2], not below 0.8 µg/mL; in [8], 4 µg/mL; in data set [25], 100 µg/mL. In addition, the inhibition result in data set [3], in [14], in data set [20] and in data set [37] was “Active” each time. Further, the CC50 in data set [4] amounted to 11.2 µg/mL (≈ 32.8 µM); in data set [38], 2.6 µg/mL (≈ 7.62 µM). The selectivity ratio turned out to be 33 in [5]; 125 in data set [12]; 10 in data set [18]; 20 in data set [19]; 100 in data set [23]; 10 in data set [26]. The selectivity ratio in data set [32] and in [34] was 100 in each case. Moreover, the EC50 in data set [6] was 1 µg/mL (≈ 2.93 µM); in data set [7] it was more than 20 µg/mL; in data set [9] it was “Not Active”; in data set [10], 10 µg/mL (≈ 29.3 µM); in [11], 15 µg/mL (≈ 43.9 µM); in data set [13], 10 µg/mL (≈ 29.3 µM). The EC50 is 1 µg/mL (≈ 2.93 µM) in [15]; “Not Active” in data set [16]; “Not Active” in data set [17]; 5 µg/mL (≈ 14.6 µM) in [21]; 1 µg/mL (≈ 2.93 µM) in data set [22]; “Not Active” in [24]. Also, the EC50 was more than 0.8 µg/mL in data set [27]; “Not Active” in data set [28]; more than 0.8 µg/mL in data set [29]; more than 0.8 µg/mL in data set [30]; 3 µg/mL (≈ 8.79 µM) in data set [31]; “Not Active” in data set [33]. In addition, the EC50 in data set [35] and in [36] was more than 4 µg/mL throughout.

For `NC12CC3CC(CC(C3)C1)C2` [AMANTADINE], the EC50 entry in data set [39] and in [40] was “Not Active” throughout. For the same compound, the MCC at 48 h in [2] was more than 1000 µg/mL. This compound also yielded a CC50 in data set [41] of more than 1000 µg/mL.

For the compound `CC(N)C12CC3CC(CC(C3)C1)C2` (stereo unspecified) [RIMANTADINE], the EC50 result in data set [39] and in data set [40] was “Not Active” each time. Also, the MCC at 48 h in data set [2] amounted to 1000 µg/mL. In addition, in [38], the half-maximal cytotoxic concentration (CC50) is 472 µg/mL (≈ 2630 µM).
